Drawing on ChEMBL document CHEMBL1125306, “5,10-Methylenetetrahydro-5-deazafolic acid and analogues: synthesis and biological activities” (J Med Chem, 1992), this text covers IC50 and inhibition for three compounds.

For experiment [1], the target named is T1, Dihydrofolate reductase (Homo sapiens, UniProt P00374).
T1 sequence (P00374 whole entry): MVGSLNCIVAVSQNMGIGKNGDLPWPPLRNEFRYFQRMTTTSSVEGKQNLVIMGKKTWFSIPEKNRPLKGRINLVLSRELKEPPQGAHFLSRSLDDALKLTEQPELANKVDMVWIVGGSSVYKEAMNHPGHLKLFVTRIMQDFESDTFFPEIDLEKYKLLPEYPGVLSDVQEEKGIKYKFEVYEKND
The experiment in a line: Compound was evaluated for the inhibition of recombinant human Dihydrofolate reductase (DHFR).

The target of experiment [2] is T2, Dihydrofolate reductase (Homo sapiens) (UniProt P00374).
T2 sequence (whole entry): T1 sequence (P00374 whole entry)
In words: Percent inhibition against human DHFR. The following applies: concentration not given here.

Experiment [3] deals with Manca. In words: Compound was evaluated for the inhibition of Manca human lymphoma cell growth. It is filed as functional, cell-based. In a few lines:
(§1)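 Manca human lymphoma cells grown in RPMI medium with 10% fetal calf serum. Growth was estimated by tetrazolium reduction.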

Experiment [4] deals with T3, Thymidylate synthase (Lactobacillus casei, UniProt P00469).
T3 sequence (P00469 whole entry): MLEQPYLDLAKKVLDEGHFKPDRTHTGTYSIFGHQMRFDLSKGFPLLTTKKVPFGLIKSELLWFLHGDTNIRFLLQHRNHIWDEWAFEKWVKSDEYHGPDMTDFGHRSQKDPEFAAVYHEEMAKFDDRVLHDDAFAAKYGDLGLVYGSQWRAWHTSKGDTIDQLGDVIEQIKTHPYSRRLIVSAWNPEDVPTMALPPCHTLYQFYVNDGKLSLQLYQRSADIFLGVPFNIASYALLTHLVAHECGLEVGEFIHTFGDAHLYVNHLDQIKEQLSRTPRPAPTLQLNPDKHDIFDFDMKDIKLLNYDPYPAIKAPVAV
The experiment in a line: Compound was evaluated for the inhibition of Lactobacillus casei thymidylate synthase. Details: species or system Lacticaseibacillus casei.

In experiment [5] the target is Dihydrofolate reductase (Lactobacillus casei, UniProt P00381). In words: Compound was evaluated for the inhibition of Lactobacillus casei DHFR. Also noted: species or system Lacticaseibacillus casei.
Chain of Dihydrofolate reductase (Lactobacillus casei, UniProt P00381) (P00381 whole entry): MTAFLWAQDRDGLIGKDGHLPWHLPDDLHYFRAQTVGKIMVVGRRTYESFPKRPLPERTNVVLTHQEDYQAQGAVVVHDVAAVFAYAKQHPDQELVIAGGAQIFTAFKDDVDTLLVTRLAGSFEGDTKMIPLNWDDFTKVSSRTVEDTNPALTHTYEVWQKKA
Experiment [6] concerns Manca. In words: Compound was evaluated for the inhibition of Manca human lymphoma cell growth; no inhibition. It is filed as functional, cell-based. In a few lines:
as §1

Experiment [7] deals with Thymidylate synthase (Homo sapiens, UniProt P04818). The experiment in a line: Compound was evaluated for the inhibition of recombinant human thymidylate synthase.
Chain of Thymidylate synthase (Homo sapiens, UniProt P04818) (P04818 whole entry): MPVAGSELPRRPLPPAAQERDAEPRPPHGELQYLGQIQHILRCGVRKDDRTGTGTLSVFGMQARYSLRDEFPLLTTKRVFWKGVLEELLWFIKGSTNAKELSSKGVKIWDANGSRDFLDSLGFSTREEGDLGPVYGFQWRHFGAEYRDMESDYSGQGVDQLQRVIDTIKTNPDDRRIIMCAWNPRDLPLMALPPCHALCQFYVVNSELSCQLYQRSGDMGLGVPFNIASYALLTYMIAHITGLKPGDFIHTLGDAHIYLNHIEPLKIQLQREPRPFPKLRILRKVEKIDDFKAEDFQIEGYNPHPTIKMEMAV
The target in experiment [8] is T1, Dihydrofolate reductase. The experiment in a line: Compound was evaluated for the inhibition of recombinant human Dihydrofolate reductase (DHFR); no inhibition.
Experiment [9] concerns the target GAR formyltransferase (Lactobacillus casei). The experiment in a line: Compound was evaluated for the inhibition of Glycinamide ribonucleotide formyl transferase (GAR) with formyl (6R) tetrahydrofolate as substrate.

Turning to `Nc1nc(O)c2c(ncc3cn(-c4ccc(C(=O)NC(CCC(=O)O)C(=O)O)cc4)cc32)n1` (stereo not drawn), the concentration for half-maximal inhibition (IC50) was above 80 µM at Dihydrofolate reductase [1], 42 µM with Manca [3] and above 100 µM against Thymidylate synthase [4]. The compound also displayed an inhibition in experiment [2] of 23%.

`Nc1nc(O)c2c(n1)NCC1CN(c3ccc(C(=O)NC(CCC(=O)O)C(=O)O)cc3)CC21` (stereo not drawn): the half-inhibitory concentration (IC50) against Dihydrofolate reductase [5] was 5 µM; on Dihydrofolate reductase [1] it was above 40 µM; in the experiment on Manca [6] it was above 20 µM; at Thymidylate synthase [7], above 40 µM. This compound yielded an inhibition in experiment [2] of 34%.

Take `Cc1c2cnc3nc(N)nc(O)c3c2c(C)n1C`: the IC50 on Dihydrofolate reductase [8] was above 95 µM; in the experiment with Manca [3], above 10 µM; on Thymidylate synthase [4] it was 95 µM; in experiment [9], above 95 µM.
